Measurements: ChEMBL document CHEMBL2163197, “Synthesis and antimitotic and tubulin interaction profiles of novel pinacol derivatives of podophyllotoxins” (2012)
Structures can show the parent of a compound that is named as a salt. The source made the active and inactive calls. No cut-off for these calls is given here.

How the values were obtained:
HT-29 = test: Growth inhibition of human HT-29 cells after 72 hrs by SRB assay; format: functional; conditions: HT-29, 72 h
How it was run: (§1)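 Cell lines kept in RPMI with 10% FCS, 2 mM L-glutamine, penicillin/streptomycin at 37 °C, 5% CO2. Exposure 72 h to 10 concentrations from 10 to 0.0026 μg/mL. Cells fixed in 1% glutaraldehyde, stained with 0.4% SRB for 30 min, dye extracted in 10 mM Trizma base, absorbance read at 490 nm. GI50 from triplicate dose-response cultures by NCI algorithm; mean ± SD of three independent experiments.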

A549 [1] = test: Growth inhibition of human A549 cells after 72 hrs by SRB assay; format: functional; conditions: A549, 72 h; how it was run: as §1
SK-BR-3 = test: Growth inhibition of human SKBR3 cells after 72 hrs by SRB assay; format: functional; conditions: SK-BR-3, 72 h; how it was run: as §1
A549 [2] = test: Antimitotic activity in human A549 cells assessed as induction of microtubule depolymerization at 0.05 to 100 uM after 20 hrs by Hoechst 33342 staining-based fluorescence microscopy; format: functional, cell-based
How it was run: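 A-549 lung carcinoma cells plated at 150 000 cells/ml on coverslips, cultured overnight, then exposed to ligands or DMSO vehicle (residual DMSO <0.5%). Cells permeabilised with Triton X100, fixed in 3.7% formaldehyde, stained with DM1A anti-α-tubulin and FITC secondary, chromatin stained with 1 μg/mL Hoechst 33342. Examined by epifluorescence microscopy. Methods state 24 h exposure; legend states 20 h.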

A549 [3] = test: Cell cycle arrest in human A549 cells assessed as accumulation at G2/M phase at 0.001 to 100 uM after 20 hrs by propidium iodide staining-based flow cytometry; format: functional
How it was run: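 A-549 cells (180 000 per mL) incubated 20 h with ligands from 1 nM to 100 μM, with untreated and DMSO vehicle controls. Cells fixed in 70% ethanol, RNase-treated and stained with propidium iodide. DNA content read by flow cytometry to give percent of cells in each cycle phase. Lowest concentration giving G2/M arrest recorded.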

Bos taurus [4] = organism: Bos taurus; test: Inhibition of bovine brain tubulin polymerization at 1 uM after 30 mins by spectrophotometric analysis
Bos taurus [5] = organism: Bos taurus; test: Displacement of MTC from bovine brain tubulin colchicine binding site at 20 uM by fluorometric assay
How it was run: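 Calf brain tubulin 10 μM with 10 μM MTC in 10 mM sodium phosphate, 0.1 mM GTP, pH 7.0, with 20 μM ligand. Excitation at 350 nm. Fluorescence emission spectra recorded and the decrease relative to tubulin-bound MTC taken as displacement from the colchicine site.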

| Structure (SMILES) | GI50 (HT-29) | GI50 (A549 [1]) | GI50 (SK-BR-3) | Activity (A549 [2]) | Activity (A549 [3]) | inhibition (Bos taurus [4]) | Activity (Bos taurus [5]) |
| --- | --- | --- | --- | --- | --- | --- | --- |
| COc1cc([C@@H]2c3cc4c(cc3[C@](O)(C(C)(C)O)[C@H]3COC(=O)[C@H]23)OCO4)cc(OC)c1OC | 598 nM | 577 nM | 457 nM | – | – | – | – |
| COc1cc([C@@H]2c3cc4c(cc3[C@](O)(C3(O)CCCCC3)[C@H]3COC(=O)[C@@H]23)OCO4)cc(OC)c1OC | 2900 nM | 3620 nM | 1250 nM | – | – | – | – |
| COc1ccc([C@@](C)(O)[C@@]2(O)c3cc4c(cc3[C@@H](c3cc(OC)c(OC)c(OC)c3)[C@H]3C(=O)OC[C@@H]32)OCO4)cc1OC | 4750 nM | 2620 nM | 4990 nM | – | – | – | – |
| COc1cc([C@@H]2c3cc4c(cc3[C@@](O)(C3(O)CCCCC3)[C@H]3COC(=O)[C@H]23)OCO4)cc(OC)c1OC | 859 nM | 547 nM | 610 nM | – | – | – | – |
| COc1cc([C@@H]2c3cc4c(cc3[C@@](O)(C3(O)CCCC3)[C@H]3COC(=O)[C@H]23)OCO4)cc(OC)c1OC | 2720 nM | 1690 nM | 2420 nM | – | – | – | – |
| COc1cc([C@@H]2c3cc4c(cc3[C@H](O)[C@H]3COC(=O)[C@H]23)OCO4)cc(OC)c1OC [PODOFILOX] | 12 nM | 12 nM | – | Active | >70% | 7% | 25% |
| COc1cc([C@@H]2c3cc4c(cc3[C@](O)(C(O)(c3ccccc3)c3ccccc3)[C@H]3COC(=O)[C@H]23)OCO4)cc(OC)c1OC | 281 nM | 376 nM | 313 nM | – | – | – | – |
| COc1cc([C@@H]2c3cc4c(cc3/C(=C(\c3ccccc3)C(C)C)[C@H]3COC(=O)[C@@H]23)OCO4)cc(OC)c1OC | 11400 nM | 6210 nM | 14300 nM | – | – | – | – |
| COc1cc([C@@H]2c3cc4c(cc3[C@](O)([C@](C)(O)C(C)C)[C@H]3COC(=O)[C@H]23)OCO4)cc(OC)c1OC | 204 nM | 254 nM | 181 nM | – | – | – | – |
| COc1cc([C@@H]2c3cc4c(cc3[C@@](O)(C(O)(c3ccccc3)c3ccccc3)[C@H]3COC(=O)[C@H]23)OCO4)cc(OC)c1OC | 528 nM | 874 nM | 524 nM | – | – | – | – |
| COc1cc([C@@H]2c3cc4c(cc3[C@](O)([C@](O)(c3ccccc3)C(C)C)[C@H]3COC(=O)[C@H]23)OCO4)cc(OC)c1OC | 159 nM | 139 nM | 148 nM | Active | >70% | – | – |
| C=C1c2cc3c(cc2[C@@H](c2cc(OC)c(OC)c(OC)c2)[C@@H]2C(=O)OC[C@H]12)OCO3 | 78.1 nM | 28.1 nM | 66.8 nM | – | – | – | – |
| COc1cc([C@@H]2c3cc4c(cc3[C@@]3(OC(C)(C)O[C@@H]3C)[C@H]3COC(=O)[C@H]23)OCO4)cc(OC)c1OC | 5230 nM | 6220 nM | 5870 nM | – | – | – | – |
| COc1cc([C@@H]2c3cc4c(cc3[C@](O)(C3(O)CCCC3)[C@H]3COC(=O)[C@H]23)OCO4)cc(OC)c1OC | 451 nM | 444 nM | 439 nM | Active | >70% | – | – |
| COc1cc([C@@H]2c3cc4c(cc3/C(=C(/C)C(C)C)[C@H]3COC(=O)[C@@H]23)OCO4)cc(OC)c1OC | 10200 nM | 7700 nM | 4530 nM | – | – | – | – |
| COc1cc([C@@H]2c3cc4c(cc3[C@@]3(OC(C)(C)O[C@H]3C)[C@H]3COC(=O)[C@H]23)OCO4)cc(OC)c1OC | 6560 nM | 6020 nM | 6140 nM | – | – | – | – |

| Structure (SMILES) | GI50 (HT-29) | GI50 (A549 [1]) | GI50 (SK-BR-3) | Activity (A549 [2]) | Activity (A549 [3]) | inhibition (Bos taurus [4]) | Activity (Bos taurus [5]) |
| --- | --- | --- | --- | --- | --- | --- | --- |
| COc1cccc2c1C(=O)c1c(O)c3c(c(O)c1C2=O)C[C@@](O)(C(=O)CO)C[C@@H]3O[C@H]1C[C@H](N)[C@H](O)[C@H](C)O1 [DOXORUBICIN HYDROCHLORIDE] | 153 nM | 60.3 nM | 65.5 nM | – | – | – | – |
| COc1cc([C@@H]2c3cc4c(cc3[C@@H](O)[C@H]3COC(=O)[C@H]23)OCO4)cc(OC)c1OC [EPIPODOPHYLLOTOXIN] | 60 nM | 60 nM | – | – | – | – | – |
| CCC[C@@H](O)[C@@]1(O)c2cc3c(cc2[C@@H](c2cc(OC)c(OC)c(OC)c2)[C@H]2C(=O)OC[C@@H]21)OCO3 | 404 nM | 279 nM | 288 nM | – | – | – | – |
| COc1cc([C@@H]2c3cc4c(cc3[C@](O)([C@H](O)C3CC=CCC3)[C@H]3COC(=O)[C@H]23)OCO4)cc(OC)c1OC (stereo not given in full) | 2510 nM | 2030 nM | 2430 nM | – | – | – | – |
| COc1cc([C@@H]2c3cc4c(cc3[C@](O)(C3(O)CCCCC3)[C@H]3COC(=O)[C@H]23)OCO4)cc(OC)c1OC | 97.5 nM | 90.8 nM | 64.9 nM | Active | >70% | – | – |
| COc1cc([C@@H]2c3cc4c(cc3[C@H](C(C)C)[C@H]3COC(=O)[C@@H]23)OCO4)cc(OC)c1OC | 83.1 nM | 79.5 nM | 84.1 nM | Active | >70% | 84.5% | 35% |
| COc1cc([C@@H]2c3cc4c(cc3[C@](O)(C3(O)C5CCCC3CCC5)[C@H]3COC(=O)[C@H]23)OCO4)cc(OC)c1OC (stereo not given in full) | 5.14 nM | 6.39 nM | 7.39 nM | Active | >70% | 45.1% | – |
| COc1cc([C@@H]2c3cc4c(cc3[C@@](O)(C3(O)C5CCCC3CCC5)[C@H]3COC(=O)[C@H]23)OCO4)cc(OC)c1OC (stereo not given in full) | 6420 nM | 5680 nM | 6720 nM | Active | >70% | 12% | 15% |
| COc1cc([C@@H]2c3cc4c(cc3[C@](O)(C3(O)CCOCC3)[C@H]3COC(=O)[C@@H]23)OCO4)cc(OC)c1OC | 26.8 nM | 29 nM | 25.9 nM | Active | >70% | 21.1% | – |
| COc1cc([C@@H]2c3cc4c(cc3[C@](O)(C3(O)CCSCC3)[C@H]3COC(=O)[C@@H]23)OCO4)cc(OC)c1OC | 2620 nM | 3320 nM | 1780 nM | – | – | – | – |
| COc1cc([C@@H]2c3cc4c(cc3[C@@](O)(C(C)(C)O)[C@H]3COC(=O)[C@H]23)OCO4)cc(OC)c1OC | 659 nM | 1480 nM | 511 nM | – | – | – | – |
| COc1cc([C@@H]2c3cc4c(cc3C(=C(C)C)[C@H]3COC(=O)[C@@H]23)OCO4)cc(OC)c1OC | 8280 nM | 6440 nM | 3780 nM | – | – | – | – |
| COc1cc([C@@H]2c3cc4c(cc3[C@](O)([C@@](C)(O)C(C)C)[C@H]3COC(=O)[C@H]23)OCO4)cc(OC)c1OC | 1730 nM | 1150 nM | 1030 nM | – | – | – | – |
| COc1cc([C@@H]2c3cc4c(cc3[C@](O)(C3(O)CCC3)[C@H]3COC(=O)[C@H]23)OCO4)cc(OC)c1OC | 198 nM | 191 nM | 219 nM | Active | >70% | – | – |
| COc1cc([C@@H]2c3cc4c(cc3[C@@](O)(C3(O)CCOCC3)[C@H]3COC(=O)[C@@H]23)OCO4)cc(OC)c1OC | 15400 nM | 8920 nM | 8010 nM | Active | >70% | 2.8% | – |
